Source: ChEMBL document CHEMBL3046169, “Synthesis and bioactivity study of 2-acylamino-substituted N'-benzylbenzohydrazide derivatives” (2012)

Tests used:
Assay type in all cases: functional
[1] = tested on: Plutella xylostella; assay: Pesticidal activity against Plutella xylostella (diamondback moth) second-instar larvae grown on cruciferous vegetables leaves leaves as pest mortality at 600 mg/L measured 48 hr post compound exposure
How it was run: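 Over 20 second-instar larvae on cruciferous vegetable leaves dipped 5 s in compound diluted in distilled water containing 0.05% Triton X-100, excess liquid removed. Kept in illumination box at 25 ± 1 °C; mortality recorded 48 h after treatment. Each test in triplicate.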

[2] = tested on: Tetranychus cinnabarinus; assay: Pesticidal activity against Tetranychus cinnabarinus (carmine spider mite) third- instar larvae grown on Phaseolus vulgaris leaves assessed as pest mortality at 600 mg/L measured 48 hr post compound exposure
How it was run: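 More than 20 third-instar mite larvae on Phaseolus vulgaris leaves dipped 5 s in compound solutions (water with 0.05% Triton X-100), excess liquor removed. Larvae held at 25 ± 1 °C in illumination box; mortality read at 48 h. Primary screen at 600 mg L⁻¹, follow-up at 400, 200, 100, 50 and 25 mg L⁻¹ with LC50 calculated. Triplicate tests.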

[3] = tested on: Aphis gossypii; assay: Pesticidal activity against Aphis gossypii (cotton aphid) third-instar nymphae grown on tender Hibiscus syriacus leaves assessed as pest mortality at 600 mg/L measured 24 hr post compound exposure; conditions: in Hibiscus syriacus
How it was run: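 Leaf-dip bioassay: over 30 healthy apterous third-instar nymphs on tender Hibiscus syriacus leaves dipped 5 s in compound diluted in distilled water with 0.05% Triton X-100, excess fluid removed. Held in illumination box at 25 ± 1 °C; mortality scored after 24 h. Tests in triplicate.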

Question: Which mortality at 600 µg/mL [1] does the source give for Cc1cc(Cl)cc(C(=O)NNCc2ccccc2)c1NC(=O)CC(C)(C)C here?
Answer: 94%

Question: And the mortality at 600 µg/mL [2]?
Answer: 70.1%

Question: And the mortality at 600 µg/mL [3]?
Answer: 70.4%

Question: What does the source list for Cc1cc(Br)cc(C(=O)NNCc2ccc(Cl)cc2Cl)c1NC(=O)C(C)(C)CCl?
Answer: mortality at 600 µg/mL [1]: 70%; mortality at 600 µg/mL [2]: 82.5%; mortality at 600 µg/mL [3]: 3.8%

Question: Cc1cc(Br)cc(C(=O)NNCc2ccccc2Cl)c1NC(=O)CC(C)(C)C was tested. Which mortality at 600 µg/mL [1] did it give?
Answer: 76%

Question: What about the mortality at 600 µg/mL [2] of the same compound?
Answer: 11.6%

Question: And the mortality at 600 µg/mL [3]?
Answer: 88%

Question: Which results are given for Cc1cc(Cl)cc(C(=O)NNCc2ccc(F)cc2)c1NC(=O)C(C)(C)CCl?
Answer: mortality at 600 µg/mL [1]: 64%; mortality at 600 µg/mL [2]: 67%; mortality at 600 µg/mL [3]: 81.5%

Question: For Cc1cccc(C(=O)NNCc2ccc(Cl)nc2)c1NC(=O)CC(C)(C)C, which mortality at 600 µg/mL [1] is on record?
Answer: 100%

Question: And the mortality at 600 µg/mL [2]?
Answer: 19.3%

Question: And the mortality at 600 µg/mL [3]?
Answer: 65.5%

Question: Cc1cc(Br)cc(C(=O)NNCc2ccccc2)c1NC(=O)CC(C)(C)C was tested. Which mortality at 600 µg/mL [1] did it give?
Answer: 22%

Question: What about the mortality at 600 µg/mL [2] of the same compound?
Answer: 78.1%

Question: And the mortality at 600 µg/mL [3]?
Answer: 96.6%

Question: For Cc1cc(Cl)cc(C(=O)NNCc2ccc(Cl)nc2)c1NC(=O)C(C)(C)CCl, which mortality at 600 µg/mL [1] is on record?
Answer: 16%

Question: And the mortality at 600 µg/mL [2]?
Answer: 47.1%

Question: And the mortality at 600 µg/mL [3]?
Answer: 30.6%

Question: How did the mortality at 600 µg/mL [1] turn out when Cc1cc(Br)cc(C(=O)NNCc2ccc(Cl)nc2)c1NC(=O)C(C)(C)C was run?
Answer: 64%

Question: And the mortality at 600 µg/mL [2]?
Answer: 19.3%

Question: What about the mortality at 600 µg/mL [3] of the same compound?
Answer: 96.2%

Question: What does the source list for Cc1cccc(C(=O)NNCc2ccccc2)c1NC(=O)C(C)(C)CCl?
Answer: mortality at 600 µg/mL [1]: 52%; mortality at 600 µg/mL [2]: 79.3%; mortality at 600 µg/mL [3]: 95.6%

Question: How did the mortality at 600 µg/mL [1] turn out when Cc1cc(Cl)cc(C(=O)NNCc2cccc(C(F)(F)F)c2)c1NC(=O)C(C)(C)CCl was run?
Answer: 52%

Question: What about the mortality at 600 µg/mL [2] of the same compound?
Answer: 61.8%

Question: And the mortality at 600 µg/mL [3]?
Answer: 5.1%

Question: How did the mortality at 600 µg/mL [1] turn out when Cc1cc(Cl)cc(C(=O)NNCc2ccc(F)cc2)c1NC(=O)C(C)(C)C was run?
Answer: 88%

Question: And the mortality at 600 µg/mL [2]?
Answer: 73.8%

Question: And the mortality at 600 µg/mL [3]?
Answer: 41.5%

Question: Which results are given for CC(C)(C)CC(=O)Nc1ccc(Cl)cc1C(=O)NNCc1ccccc1F?
Answer: mortality at 600 µg/mL [1]: 28%; mortality at 600 µg/mL [2]: 77.6%; mortality at 600 µg/mL [3]: 1.8%

Question: With Cc1cc(Br)cc(C(=O)NNCc2ccc(Cl)nc2)c1NC(=O)C(C)(C)CCl as the compound, how does the mortality at 600 µg/mL [1] read?
Answer: 52%

Question: And the mortality at 600 µg/mL [2]?
Answer: 55.8%

Question: What about the mortality at 600 µg/mL [3] of the same compound?
Answer: 33.3%

Question: Which results are given for Cc1cc(Cl)cc(C(=O)NNCc2cccc(C(F)(F)F)c2)c1NC(=O)C(C)(C)C?
Answer: mortality at 600 µg/mL [1]: 40%; mortality at 600 µg/mL [2]: 8.6%; mortality at 600 µg/mL [3]: 68.3%

Question: Which mortality at 600 µg/mL [1] does the source give for Cc1cc(Cl)cc(C(=O)NNCc2cccc(C(F)(F)F)c2)c1NC(=O)CC(C)(C)C here?
Answer: 76%

Question: What about the mortality at 600 µg/mL [2] of the same compound?
Answer: 77.2%

Question: And the mortality at 600 µg/mL [3]?
Answer: 58.3%

Question: How did the mortality at 600 µg/mL [1] turn out when Cc1cccc(C(=O)NNCc2ccccc2Cl)c1NC(=O)C(C)(C)CCl was run?
Answer: 22%

Question: What about the mortality at 600 µg/mL [2] of the same compound?
Answer: 46.7%

Question: And the mortality at 600 µg/mL [3]?
Answer: 68.8%

Question: Which mortality at 600 µg/mL [1] does the source give for Cc1cc(Br)cc(C(=O)NNCc2ccc(Cl)nc2)c1NC(=O)CC(C)(C)C here?
Answer: 40%

Question: And the mortality at 600 µg/mL [2]?
Answer: 23.4%

Question: What about the mortality at 600 µg/mL [3] of the same compound?
Answer: 25.9%

Question: Which results are given for Cc1cc(Br)cc(C(=O)NNCc2ccccc2)c1NC(=O)C(C)(C)C?
Answer: mortality at 600 µg/mL [1]: 50%; mortality at 600 µg/mL [2]: 64.9%; mortality at 600 µg/mL [3]: 86.1%

Question: For Cc1cc(Cl)cc(C(=O)NNCc2ccc(Cl)cc2Cl)c1NC(=O)C(C)(C)CCl, which mortality at 600 µg/mL [2] is on record?
Answer: 73.8%

Question: And the mortality at 600 µg/mL [3]?
Answer: 42.3%

Question: With Cc1cc(Cl)cc(C(=O)NNCc2ccccc2)c1NC(=O)C(C)(C)CCl as the compound, how does the mortality at 600 µg/mL [1] read?
Answer: 52%

Question: What about the mortality at 600 µg/mL [2] of the same compound?
Answer: 50.9%

Question: What about the mortality at 600 µg/mL [3] of the same compound?
Answer: 68.5%
